Reference: ChEMBL document CHEMBL1146375, “Synthetic studies on novel benzimidazolopeptides with antimicrobial, cytotoxic and anthelmintic potential” (2007)
In brackets after ≈: the same amount, converted by molar mass. Residues, ends and D or L forms follow the SMILES beside them. *: point of attachment. X4 = Cc1cc2nc(-c3ccc(C(=O)*)cc3)[nH]c2cc1C

Experiments:
Trichophyton benhamiae [1] = test: Antifungal activity against Trichophyton mentagrophytes MUCC 665 after 48 hrs by tube dilution method; type: functional, Arthroderma benhamiae
In short: (§1)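 Tube dilution MIC as for bacteria (seven concentrations, 200–3.1 […]), with DMSO in place of DMF. Tubes inoculated with fungal culture and incubated 48 h at 37 °C. MIC read from presence or absence of growth.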

[2] = Anthelmintic activity against Megascoplex konkanensis ICARBC 211 assessed as mean paralyzing time; type: functional
In short: (§2)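 Earthworms exposed to test suspensions at 2 mg mL^-1 (0.2% w/v), made by triturating compound with Tween 80 (0.5%) and distilled water, then mechanically stirred 30 min. Mebendazole suspension prepared alike as reference. Paralysis and death times recorded; death confirmed by no movement in 50 °C water. Means from triplicate sets.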

Pseudomonas aeruginosa [3] = test: Antibacterial activity against Pseudomonas aeruginosa NCIM 2034 after 18 hrs by disc diffusion method; type: functional
In short: (§3)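 Modified Kirby-Bauer disc diffusion. Plates inoculated with spore suspension (about 6 × 10⁴ spores mL^-1). Sterile 6 mm paper discs carried test samples at 10 mg mL^-1; ciprofloxacin disc as reference, DMF disc as negative control. Plates held 18 h at 37 °C. Inhibition zone diameters (mm) averaged over triplicate sets.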

Trichophyton benhamiae [4] = test: Antifungal activity against Trichophyton mentagrophytes MUCC 665 after 48 hrs by disc diffusion method; type: functional, Arthroderma benhamiae
In short: (§4)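 Agar well diffusion on plates inoculated with spore suspension in normal saline from cultures on Sabouraud's broth. Wells punched and loaded with test samples or griseofulvin at 10 mg mL^-1, with DMSO as negative control. Incubated 48 h at 37 °C.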

Microsporum audouinii [5] = test: Antifungal activity against Microsporum audouinii MUCC 545 after 48 hrs by tube dilution method; type: functional; in short: as §1
Pseudomonas aeruginosa [6] = test: Antibacterial activity against Pseudomonas aeruginosa NCIM 2034 after 18 hrs by tube dilution method; type: functional; details: NCIM 2034, 18 h
In short: (§5)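 Tube dilution MIC. Stock diluted in sterile broth to seven concentrations from 200 to 3.1 […]. Each tube inoculated with one loopful of test bacterium and incubated 18 h at 37 °C. MIC read from presence or absence of growth.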

Escherichia coli [7] = test: Antibacterial activity against Escherichia coli NCIM 2065 after 18 hrs by tube dilution method; type: functional; details: NCIM 2065, 18 h
Eudrilus [8] = test: Anthelmintic activity against Eudrilus sp. assessed as mean paralyzing time; type: functional; in short: as §2
Eudrilus [9] = test: Anthelmintic activity against Eudrilus sp. assessed as mean death time; type: functional
In short: (§6)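 Earthworms exposed to test suspensions at 2 mg mL−1, prepared by triturating compound with Tween 80 (0.5%) and distilled water, stirring 30 min, then diluting to 0.2% w/v. Mebendazole suspension was made the same way. Death was confirmed by moving worms into 50 °C warm water and looking for movement. Mean death time (min) taken from triplicate sets.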

Staphylococcus aureus [10] = test: Antibacterial activity against Staphylococcus aureus NCIM 2079 after 18 hrs by disc diffusion method; type: functional; in short: as §3
Escherichia coli [11] = test: Antibacterial activity against Escherichia coli NCIM 2065 after 18 hrs by disc diffusion method; type: functional; in short: as §3
Pontoscolex corethrurus [12] = test: Anthelmintic activity against Pontoscolex corethrurus ICARBC 408 assessed as mean paralyzing time; type: functional; in short: as §2
Bacillus subtilis [13] = test: Antibacterial activity against Bacillus subtilis NCIM 2063 after 18 hrs by tube dilution method; type: functional; details: NCIM 2063, 18 h; in short: as §5
Pontoscolex corethrurus [14] = test: Anthelmintic activity against Pontoscolex corethrurus ICARBC 408 assessed as mean death time; type: functional; in short: as §6
[15] = Anthelmintic activity against Megascoplex konkanensis ICARBC 211 assessed as mean death time; type: functional; in short: as §2
Bacillus subtilis [16] = test: Antibacterial activity against Bacillus subtilis NCIM 2063 after 18 hrs by disc diffusion method; type: functional; in short: as §3
Candida albicans [17] = test: Antifungal activity against Candida albicans MUCC 29 after 48 hrs by disc diffusion method; type: functional; in short: as §4
Aspergillus niger = test: Antifungal activity against Aspergillus niger MUCC 177 after 48 hrs by disc diffusion method; type: functional; in short: as §4
Staphylococcus aureus [18] = test: Antibacterial activity against Staphylococcus aureus NCIM 2079 after 18 hrs by tube dilution method; type: functional; details: NCIM 2079, 18 h; in short: as §5
Candida albicans [19] = test: Antifungal activity against Candida albicans MUCC 29 after 48 hrs by tube dilution method; type: functional; in short: as §1
Microsporum audouinii [20] = test: Antifungal activity against Microsporum audouinii MUCC 545 after 48 hrs by disc diffusion method; type: functional; in short: as §4

SMILES	MIC (Trichophyton benhamiae [1])	TIME [2]	inhibition zone (IZ) (Pseudomonas aeruginosa [3])	inhibition zone (IZ) (Trichophyton benhamiae [4])	MIC (Microsporum audouinii [5])	MIC (Pseudomonas aeruginosa [6])	MIC (Escherichia coli [7])	Time (Eudrilus [8])	Time (Eudrilus [9])	inhibition zone (IZ) (Staphylococcus aureus [10])	inhibition zone (IZ) (Escherichia coli [11])	Time (Pontoscolex corethrurus [12])	MIC (Bacillus subtilis [13])	Time (Pontoscolex corethrurus [14])	TIME [15]	inhibition zone (IZ) (Bacillus subtilis [16])	inhibition zone (IZ) (Candida albicans [17])	inhibition zone (IZ) (Aspergillus niger)	MIC (Staphylococcus aureus [18])	MIC (Candida albicans [19])	further results
COC(=O)[C@H](CCCNC(=N)N[N+](=O)[O-])NC(=O)c1cc(-c2nc3ccc([N+](=O)[O-])cc3[nH]2)ccc1O	6 µg/mL (≈ 11.7 µM)	0.27 h	19 mm	15 mm	6 µg/mL (≈ 11.7 µM)	6 µg/mL (≈ 11.7 µM)	12.5 µg/mL (≈ 24.3 µM)	17.98 min	28.27 min	10 mm	15 mm	20.65 min	6 µg/mL (≈ 11.7 µM)	32.22 min	0.426 h	13 mm	15 mm	18 mm	25 µg/mL (≈ 48.6 µM)	12.5 µg/mL (≈ 24.3 µM)	inhibition zone (IZ) (Microsporum audouinii [20]): 13 mm
CC[C@H](C)[C@H](NC(=O)CNC(=O)[C@H](Cc1c[nH]c2ccccc12)NC(=O)c1ccc(-c2nc3cc(C)c(C)cc3[nH]2)cc1)C(=O)N[C@@H](C)C(=O)OC (X4-WGIA-OMe)	25 µg/mL (≈ 35.3 µM)	0.221 h	20 mm	9 mm	6 µg/mL (≈ 8.48 µM)	6 µg/mL (≈ 8.48 µM)	12.5 µg/mL (≈ 17.7 µM)	13.59 min	24.1 min	10 mm	18 mm	17.22 min	6 µg/mL (≈ 8.48 µM)	29.57 min	0.375 h	14 mm	19 mm	19 mm	12.5 µg/mL (≈ 17.7 µM)	25 µg/mL (≈ 35.3 µM)	inhibition zone (IZ) (Microsporum audouinii [20]): 10 mm
Cc1cc2nc(-c3c(I)cc(C(=O)N[C@@H](Cc4ccccc4)C(=O)N[C@H](C(=O)N4CCC[C@H]4C(=O)O)C(C)C)cc3I)[nH]c2cc1C	6 µg/mL (≈ 6.96 µM)	0.44 h	24 mm	13 mm	12.5 µg/mL (≈ 14.5 µM)	12.5 µg/mL (≈ 14.5 µM)	25 µg/mL (≈ 29 µM)	27.1 min	44.1 min	13 mm	18 mm	34.13 min	6 µg/mL (≈ 6.96 µM)	50.13 min	0.698 h	17 mm	17 mm	15 mm	25 µg/mL (≈ 29 µM)	6 µg/mL (≈ 6.96 µM)	inhibition zone (IZ) (Microsporum audouinii [20]): 11 mm
Cc1cc2nc(-c3ccc(C(=O)N[C@@H](CCCNC(=N)N[N+](=O)[O-])C(=O)O)cc3)[nH]c2cc1C	12.5 µg/mL (≈ 26.7 µM)	0.302 h	25 mm	14 mm	12.5 µg/mL (≈ 26.7 µM)	6 µg/mL (≈ 12.8 µM)	12.5 µg/mL (≈ 26.7 µM)	18.38 min	38.12 min	11 mm	19 mm	21.51 min	12.5 µg/mL (≈ 26.7 µM)	34.96 min	0.438 h	15 mm	17 mm	16 mm	25 µg/mL (≈ 53.5 µM)	12.5 µg/mL (≈ 26.7 µM)	inhibition zone (IZ) (Microsporum audouinii [20]): 10 mm
COC(=O)[C@H](C)NC(=O)[C@H](CCCNC(=N)N[N+](=O)[O-])NC(=O)c1cc(-c2nc3cc(C)c(C)cc3[nH]2)ccc1O	6 µg/mL (≈ 10.6 µM)	0.279 h	22 mm	10 mm	6 µg/mL (≈ 10.6 µM)	6 µg/mL (≈ 10.6 µM)	12.5 µg/mL (≈ 22 µM)	17.35 min	28.54 min	11 mm	17 mm	20.38 min	6 µg/mL (≈ 10.6 µM)	32.65 min	0.423 h	15 mm	19 mm	18 mm	12.5 µg/mL (≈ 22 µM)	12.5 µg/mL (≈ 22 µM)	inhibition zone (IZ) (Microsporum audouinii [20]): 11 mm
